Paper PMC4436074 (mBio, 2015)
Where a name gives a salt, the structure may show the parent alone. Read-outs that look alike come from different tables or passages of the source.

How the values were obtained:
RopB = experiment: PspeB-luxAB reporter, NZ131; type: cell-based, S. pyogenes; conditions: C medium; 10 µM CsA or valspodar; 300 mM NaCl
How it was run: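 PspeB-luxAB reporter (speB upstream region–luxAB, integrated) grown in C medium to exponential phase (OD600 0.1). Test compound added at 10 µM; 300 mM NaCl used as the suppressing condition. Decanal vapour supplied; 37°C with shaking. OD600 and luminescence read every 15 min for 8 h; relative luminescence taken as maximum cps/OD600.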

ComR [1] = target: T1, ComR (Streptococcus mutans serotype c, UniProt Q8DWI6); type: binding, S. mutans; conditions: read-out: ComR Avg % inhibition
T1 sequence (Q8DWI6 1-304): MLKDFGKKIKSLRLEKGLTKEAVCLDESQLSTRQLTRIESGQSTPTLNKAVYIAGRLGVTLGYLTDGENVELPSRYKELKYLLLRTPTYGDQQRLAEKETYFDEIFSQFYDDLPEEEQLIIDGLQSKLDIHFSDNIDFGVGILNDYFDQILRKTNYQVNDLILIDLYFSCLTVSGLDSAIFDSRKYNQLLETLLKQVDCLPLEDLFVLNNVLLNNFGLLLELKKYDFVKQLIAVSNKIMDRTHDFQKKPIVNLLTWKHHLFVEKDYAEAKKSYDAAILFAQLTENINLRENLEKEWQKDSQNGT

[2] = tested on: Rgg2/3-regulated promoter Pshp2-luxAB (BNL148); experiment: Pshp2-luxAB luciferase reporter assay, strain BNL148, sSHP2-C8 induced; type: cell-based, S. pyogenes; conditions: for inhibition of SHP-induced light production (transcription): 10 µM compound with 10 nM SHP2-C8, BNL148; for IC50: Streptococcus pyogenes
Rgg3 = type: binding, Streptococcus pyogenes; conditions: HTS, duplicate; 0.1 µl of 10 mM compound in 30 µl; 180 nM His6-Sumo-Rgg3, 10 nM FITC-SHP2-C8
How it was run: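 Approved-drug library (1,280 compounds, DMSO stocks) pinned into assay mix of 1× PBS, 0.1 mg/ml BSA, 0.01% Triton X-100 and 5 mM DTT. Plates were shaken 20 s, then held 15 min at room temperature, and polarization was read at ex 485/em 535 nm. Each plate had 32 DMSO negative-control wells and 32 unlabeled SHP2-C8 (1 mM stock) positive-control wells. % inhibition was scaled between the per-plate control means, and plate Z′ was computed.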

S. pyogenes cultures = experiment: Bacterial growth curves; type: cell-based; conditions: 10 µM compound with 10 nM sSHP2-C8, 37°C
How it was run: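 S. pyogenes grown at 37°C in chemically defined medium (CDM) to OD600 0.1, then given 10 nM SHP2-C8 alone or with 10 µM test compound. OD600 read every 30 min for 8 h.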

[3] = tested on: ComR-XIP QS system, PsigX-luxAB; experiment: PsigX-luxAB reporter; type: cell-based, S. mutans; conditions: 10 µM compound, 100 nM XIP, UA159(pWAR304)
How it was run: (§1)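 PsigX-luxAB reporter strains grown in CDM to OD600 0.1 and incubated with 10 µM test compound plus 100 nM XIP. Decanal (1% in mineral oil) supplied as vapour; sealed plate shaken at 37°C. OD600 and luminescence read every 15 min for 8 h; relative luminescence taken as maximum cps/OD600.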

[4] = tested on: Rgg-SHP quorum-sensing pathway, Pshp-luxAB; experiment: Pshp-luxAB reporter in S. agalactiae A909; type: cell-based; conditions: S. agalactiae (GBS), 5 µM antagonist
How it was run: (§2)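 Reporter strains carry shp-promoter–luxAB fusions on a pLZ12-spec plasmid: Pshp1520 in GBS A909, Pshp2 in GGS, Pshp3 in S. porcinus. S. porcinus was given synthetic SHP. Strains grown in CDM to OD600 0.1 and exposed to 5 µM antagonist. Decanal (1% in mineral oil) supplied as vapour. OD600 and luminescence read at 37°C every 15 min for 8 h; relative luminescence taken as maximum cps/OD600.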

[5] = tested on: ComR-XIP QS system, PsigX-luxAB; experiment: PsigX-luxAB reporter; type: cell-based, S. pyogenes; conditions: 10 µM compound, 100 nM XIP, MGAS315(pWAR200)
How it was run: as §1

[6] = tested on: Rgg-SHP quorum-sensing pathway, Pshp-luxAB; experiment: Pshp-luxAB reporter in S. dysgalactiae GGS-LT1; type: cell-based; conditions: 5 µM antagonist
How it was run: as §2

[7] = tested on: Rgg-SHP quorum-sensing pathway, Pshp-luxAB; experiment: Pshp-luxAB reporter in S. porcinus NCTC 10999; type: cell-based; conditions: 5 µM antagonist
How it was run: as §2

Rgg2 = experiment: Pshp2-luxAB luciferase reporter assay, Δrgg3 strain BNL178; type: cell-based, S. pyogenes
How it was run: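 Pshp2-luxAB reporter strains grown in CDM to exponential phase (OD600 0.1). Cultures dispensed into wells with 10 nM SHP2-C8 alone or with test compound: 10 µM for the Δrgg3 strain BNL178, 5 µM CsA for the other strains. Decanal (1% in mineral oil) supplied as vapour; plate sealed and shaken continuously at 37°C. OD600 and luminescence read every 15 min for 8 h; relative luminescence taken as maximum cps/OD600.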

ComR [8] = target: T1, ComR; type: binding, S. mutans; conditions: competition with FITC-XIP
[9] = tested on: S. pyogenes strain NZ131 biofilm; experiment: SHP-dependent biofilm assay, crystal violet staining, strain NZ131; type: cell-based; conditions: 10 nM SHP2-C8, 20 h
How it was run: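 NZ131 grown overnight in THY at 30°C, diluted 1:100 into CDM, grown at 37°C to late exponential phase, back-diluted to OD600 0.02 in CDM with 10 nM SHP2-C8 and 2-fold dilutions of test compound (5 to 0.156 µM); 0.1% DMSO controls. At OD600 ~0.1 plated in duplicate, 20 h at 37°C, 5% CO2. Saline wash, dry-fixed, 0.2% crystal violet, A595; ≥3 independent experiments, standard errors.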

FITC-XIP (S. mutans) = experiment: fluorescence polarisation
[10] = target: FITC-SHP2-C8 (Streptococcus pyogenes); experiment: fluorescence polarisation
[11] = target: His6-SUMO-Rgg3 (Streptococcus pyogenes); experiment: fluorescence polarisation
[12] = read-out: IC50, luciferase assay dose-response

With `[Cl-].[Na+]` [NaCl] the “effect on activation of PspeB (luciferase activity)” value (RopB) was “abolished luciferase activity”.

With `CCCc1nc(C(C)(C)O)c(C(=O)O)n1Cc1ccc(-c2ccccc2-c2nnn[nH]2)cc1` [Olmesartan] the inhibition (ComR [1]) was 1%, the “inhibition of SHP-induced light production (transcription)” value (from here on “inhibition … (transcription)”) [2] was “less than 50%” and the “Rgg3 Avg % inhibition” value (Rgg3) was 73%.

`CC(C)(C)NC(=O)[C@@H]1C[C@@H]2CCCC[C@@H]2CN1C[C@@H](O)[C@H](Cc1ccccc1)NC(=O)[C@H](CC(N)=O)NC(=O)c1ccc2ccccc2n1` [Saquinavir mesylate] was tested, and the inhibition (ComR [1]) was 13%, the IC50 [2, 12] was over 10000 nM and the “Rgg3 Avg % inhibition” value (Rgg3) was 84%.

In the case of `CCC(C)(C)C(=O)O[C@H]1C[C@@H](C)C=C2C=C[C@H](C)[C@H](CC[C@@H]3C[C@@H](O)CC(=O)O3)[C@H]21` [Simvastatin], the inhibition (ComR [1]) is reported as 10%, the “inhibition … (transcription)” value [2] is reported as “less than 50%” and the IC50 [2, 12] is reported as over 10000 nM. The “Rgg3 Avg % inhibition” value (Rgg3) was 85% and the “effect on culture growth” value (S. pyogenes cultures) was “inhibited culture growth”.

With `CCCc1nc2c(C)cc(-c3nc4ccccc4n3C)cc2n1Cc1ccc(-c2ccccc2C(=O)O)cc1` [Telmisartan] the inhibition (ComR [1]) was 3%, the “inhibition … (transcription)” value [2] was “less than 50%” and the “Rgg3 Avg % inhibition” value (Rgg3) was 99%.

For `C/C=C/C[C@@H](C)C(=O)[C@H]1C(=O)N[C@@H](C(C)C)C(=O)N(C)CC(=O)N(C)[C@@H](CC(C)C)C(=O)N[C@@H](C(C)C)C(=O)N(C)[C@@H](CC(C)C)C(=O)N[C@@H](C)C(=O)N[C@H](C)C(=O)N(C)[C@@H](CC(C)C)C(=O)N(C)[C@@H](CC(C)C)C(=O)N(C)[C@@H](C(C)C)C(=O)N1C` [Valspodar, [3′-keto-Bmt1-Val2]-cyclosporine], the “inhibition … (transcription)” value [2] was “completely abolished light production”, the IC50 ([2]; read-out: IC50 (nM), luciferase assay dose-response) was 252 nM and the IC50 [2, 12] was 500 nM. The “effect on light production of PsigX-luxAB” value [3] was “not affected”, the “fold inhibition of light production” value [4] was “at least 5 fold” and the “effect on light production of PsigX-luxAB” value [5] was “not affected”. For the same molecule, the “fold inhibition of light production” value [6] was “at least 5 fold”, the “effect on culture growth” value (S. pyogenes cultures) was “do not display toxic effects on GAS growth” and the “effect on activation of PspeB (luciferase activity)” value (RopB) was “unable to block activation of PspeB”. For the same molecule, the “fold inhibition of light production” value ([7]; S. porcinus (GES), sSHP stimulated) was “at least 5 fold”, the “effect on the S. porcinus strain (in words)” value ([7]; S. porcinus) was “only a moderate effect” and the “inhibition of transcription in strain with only Rgg2 present” value (Rgg2) was “effective at inhibiting transcription”. The “binding to ComR” value (ComR [8]) was “did not bind to ComR” and the “concentration sufficient to prevent SHP-dependent biofilm development” value [9] was 0.312 µM.

His6-ComR (S. mutans UA159) (receptor) gave a Kd (FITC-XIP (S. mutans)) of 1000 nM.

His6-SUMO-Rgg3 (receptor) was tested, and the Kd [10] was 160 nM.

DILIIVGG [SHP2-C8 (unlabeled synthetic peptide)] was tested, and the Kd [11] was 220 nM.
